TAAR1 agonist = agonists of human TAAR1; Q96RJ0; CHO RD-HGA16 TAAR1, Fluo-8 calcium fluorescence; vehicle wells 0%, saturating PEA agonist 100%; activation, % at 3 µM; hit rate 0.99% among 360,000; AID 624467;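 active means activation above the mean activation of all test compounds in the run plus 3 SD, cut at about 38% in these data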
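Signal – calcium-sensitive Fluo-8 signal, excitation 470-495, emission 515-575 nm · System – RD-HGA16 (CHO) cells co-expressing Gα16 and hTAAR1 · Incubation – 17-24 h seeding, 75 min 37 °C dye, 30 min RT · Compound dosing – 3 µM single concentration · Repeats – no replicates (n 1)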
GPR7 antag = antagonists of human GPR7 (neuropeptides B/W receptor 1); GPR7-expressing cells, fluorescence antagonist assay; inhibition, % at 4.4 µM; hit rate 1.1% among 290,000; in the data active means inhibition above about 16%, passing the limit was not always enough;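 further: cells stimulated with the agonist NPW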
Target sequence (P48145 whole entry, looked up): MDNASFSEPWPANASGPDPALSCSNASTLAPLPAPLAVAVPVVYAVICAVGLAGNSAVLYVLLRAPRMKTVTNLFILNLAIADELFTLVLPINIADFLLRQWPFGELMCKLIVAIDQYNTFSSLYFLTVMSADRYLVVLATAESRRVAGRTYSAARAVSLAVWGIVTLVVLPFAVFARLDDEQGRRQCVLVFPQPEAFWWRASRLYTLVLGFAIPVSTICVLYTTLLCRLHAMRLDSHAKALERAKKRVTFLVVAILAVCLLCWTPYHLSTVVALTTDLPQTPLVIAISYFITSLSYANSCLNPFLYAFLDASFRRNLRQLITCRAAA
TAAR1 antag = antagonists of human TAAR1; Q96RJ0; CHO RD-HGA16 TAAR1, Fluo-8 calcium fluorescence, antagonist; inhibition, % at 3 µM; hit rate 1.5% among 360,000; AID 624466;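 active means inhibition above a per-plate cutoff, the mean inhibition of test compounds on that plate plus 3 SD, cut at about 49% in these data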
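Material: RD-HGA16 CHO cells with stable hTAAR1 and Gα16; Dosing: single nominal final test compound concentration of 3 µM; Schedule: seeding 17-24 h prior, 75-min 37 °C, 30-min RT dye loading; Detection: kinetic Fluo-8 calcium fluorescence measurement; Measure: % inhibition from peak post-agonist over basal fluorescence ratio; Benchmarks: vehicle and agonist controls.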
OX1R antag-1 = blocks the human orexin 1 receptor | hit rate 0.43% among 330,000 | AID 434989 | inhibition, % at 5 µM | CHO/OX1R cells, Fluo-8 calcium fluorescence, orexin A | O43613;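 active means inhibition above its plate's threshold, mean inhibition of all tested compounds on the plate plus 3 SD, cut at about 37% in these data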
Target sequence (O43613 whole entry, looked up): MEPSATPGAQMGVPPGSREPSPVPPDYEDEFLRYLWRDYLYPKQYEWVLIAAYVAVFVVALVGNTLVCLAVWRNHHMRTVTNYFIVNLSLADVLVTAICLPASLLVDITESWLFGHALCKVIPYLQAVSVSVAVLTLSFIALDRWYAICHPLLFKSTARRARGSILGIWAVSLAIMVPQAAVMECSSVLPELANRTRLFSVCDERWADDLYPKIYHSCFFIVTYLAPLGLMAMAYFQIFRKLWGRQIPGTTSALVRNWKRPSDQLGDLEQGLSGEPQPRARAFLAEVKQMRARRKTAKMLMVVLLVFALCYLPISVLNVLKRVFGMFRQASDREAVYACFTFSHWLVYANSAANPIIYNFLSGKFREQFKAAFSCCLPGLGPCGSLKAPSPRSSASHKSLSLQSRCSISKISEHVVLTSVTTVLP
OX1R antag-2 = OX1R (human) antagonism; O43613; OX1R-expressing cells, FRET antagonist read-out; inhibition, % at 6.6 µM; hit rate 1.8% among 330,000; in the data active means inhibition mostly above about 38%, no sharp cut-off; inactive means mostly below about 40%
CHO parental Ca = signal in parental CHO cells, OX1R antagonist counter-screen | parental CHO-K1, ATP-induced calcium, Fluo-8 fluorescence | inhibition, % at 5.6 µM | hit rate 0.63% among 330,000 | AID 463079;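 active means inhibition above that plate's mean sample inhibition plus 3 SD, cut at about 26% in these data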
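Test system: untransfected parental CHO cell line; also added: ATP stimulus; dosing: 5.6 µM, single dose; signal: calcium-sensitive Fluo-8 fluorescence; measure: percent inhibition of ATP-evoked calcium rise, normalized to controls; benchmarks: low control ATP plus DMSO, high control DMSO only; replication: one well per compound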
Hits are given with their value. The list is not random: actives were taken first. Their share in the collection is about 4.5%.

Results for COC(=O)/C(C#N)=C1/C=Cc2ccccc2N1 ?
TAAR1 agonist: inactive; GPR7 antag: inactive; TAAR1 antag: inactive; OX1R antag-1: inactive; OX1R antag-2: inactive; CHO parental Ca: inactive

Results for CC1CCc2nc3sc4c(c3c(N)c2C1)CCCC4 (stereo unspecified) ?
TAAR1 agonist: inactive; GPR7 antag: inactive; TAAR1 antag: inactive; OX1R antag-1: inactive; OX1R antag-2: inactive; CHO parental Ca: inactive

How did O=C(COC(=O)c1cc([N+](=O)[O-])ccc1N1CCOCC1)Nc1c(Cl)cccc1Cl do in these assays?
TAAR1 agonist: inactive; TAAR1 antag: inactive; OX1R antag-1: inactive; OX1R antag-2: 53.7; CHO parental Ca: inactive

How did O=S(=O)(NCC1CCCO1)c1cccc2nsnc12 (stereo unspecified) do in these assays?
TAAR1 agonist: inactive; GPR7 antag: inactive; TAAR1 antag: inactive; OX1R antag-1: inactive; OX1R antag-2: 41; CHO parental Ca: inactive

How did O=C(Nc1cccc2c1CCCC2)c1cccc(F)c1 do in these assays?
TAAR1 agonist: inactive; GPR7 antag: inactive; TAAR1 antag: inactive; OX1R antag-1: inactive; OX1R antag-2: inactive; CHO parental Ca: inactive

Results for Cc1cc(C(=O)CN2C(=O)C(=O)N(Cc3ccccc3)C2=O)c(C)n1Cc1ccccc1 ?
TAAR1 agonist: inactive; TAAR1 antag: inactive; OX1R antag-1: inactive; OX1R antag-2: inactive; CHO parental Ca: inactive

Results for CN1CCN(c2ccc(S(=O)(=O)N3CCOCC3)cc2NC(=O)CSCc2ccccc2)CC1 ?
TAAR1 agonist: inactive; TAAR1 antag: inactive; OX1R antag-1: inactive; OX1R antag-2: inactive; CHO parental Ca: inactive

Results for O=[N+]([O-])c1ccc2cn[nH]c2c1 ?
TAAR1 agonist: inactive; GPR7 antag: inactive; TAAR1 antag: inactive; OX1R antag-1: inactive; OX1R antag-2: 49; CHO parental Ca: inactive

How did CCc1ccc(O)c(CNCCNCc2cc(CC)ccc2O)c1 do in these assays?
TAAR1 agonist: 42; TAAR1 antag: inactive; OX1R antag-1: inactive; OX1R antag-2: inactive; CHO parental Ca: inactive

How did COc1cccc2cc(C(C)N(CCCN3CCOCC3)C(=S)Nc3cc(C)ccc3C)oc12 (stereo unspecified) do in these assays?
TAAR1 agonist: inactive; GPR7 antag: inactive; TAAR1 antag: inactive; OX1R antag-1: inactive; OX1R antag-2: inactive; CHO parental Ca: inactive

How did CC1CCCN(C(=O)c2ccc(S(=O)(=O)N3CCC(c4nc5ccccc5s4)CC3)cc2)C1 (stereo unspecified) do in these assays?
TAAR1 agonist: inactive; GPR7 antag: inactive; TAAR1 antag: inactive; OX1R antag-1: inactive; OX1R antag-2: inactive; CHO parental Ca: inactive

Results for O=C1N[C@@H](Cc2cn(S(=O)(=O)c3c(F)c(F)c(F)c(F)c3F)c3ccccc23)C(=O)N[C@H]1Cc1ccccc1 ?
OX1R antag-1: inactive; OX1R antag-2: inactive; CHO parental Ca: inactive

How did Cc1cc(NC(=O)Cc2cn(C)c3ccccc23)ccc1Oc1cccnc1 do in these assays?
TAAR1 agonist: inactive; TAAR1 antag: inactive

How did Cc1ccc(S(=O)(=O)CCc2nnc(N)s2)cc1C do in these assays?
TAAR1 agonist: inactive; GPR7 antag: inactive; TAAR1 antag: inactive; OX1R antag-1: inactive; OX1R antag-2: inactive; CHO parental Ca: 38

What do the screens show for `COCCN1Cc2cccc(C(=O)NCCc3ccccc3)c2C1=O`?
TAAR1 agonist: inactive; GPR7 antag: inactive; TAAR1 antag: inactive; OX1R antag-1: inactive; OX1R antag-2: inactive; CHO parental Ca: inactive

Results for COc1ccc(N2CCc3c(C)nc4c(OC)cccc4c32)cc1 ?
TAAR1 agonist: inactive; GPR7 antag: inactive; TAAR1 antag: inactive; OX1R antag-1: inactive; OX1R antag-2: 70.4; CHO parental Ca: inactive

How did O=C(NC(N1CCOCC1)C(Cl)(Cl)Cl)c1cc([N+](=O)[O-])cc([N+](=O)[O-])c1 (stereo unspecified) do in these assays?
TAAR1 agonist: inactive; GPR7 antag: inactive; TAAR1 antag: inactive; OX1R antag-1: inactive; OX1R antag-2: 73; CHO parental Ca: inactive

Results for COC(=O)C1=C(C)NC2=C(C(=O)CCC2)C1c1ccc(-c2ccsc2C(=O)OC)o1 (stereo unspecified) ?
TAAR1 agonist: 45; GPR7 antag: inactive; TAAR1 antag: inactive; OX1R antag-1: inactive; OX1R antag-2: inactive; CHO parental Ca: inactive

How did C#Cc1ccccc1OCCCN1CCC(C(O)(c2ccccc2)c2ccccc2)CC1 do in these assays?
TAAR1 agonist: 40; TAAR1 antag: 51

What do the screens show for `COc1ccc(Cl)cc1NC(=O)CSc1nc2sccc2c(=O)[nH]1`?
TAAR1 agonist: inactive; GPR7 antag: inactive; TAAR1 antag: inactive; OX1R antag-1: inactive; OX1R antag-2: 63; CHO parental Ca: inactive

How did COC(=O)C1=C(C)N(C)C(=NCc2ccc3c(c2)OCO3)NC1c1ccc(Cl)cc1 (stereo unspecified) do in these assays?
TAAR1 agonist: inactive; TAAR1 antag: inactive

How did Cc1ccc(C(=O)NNC(=O)c2ccncc2)cc1[N+](=O)[O-] do in these assays?
TAAR1 agonist: inactive; TAAR1 antag: inactive; OX1R antag-1: inactive; OX1R antag-2: inactive; CHO parental Ca: inactive

What do the screens show for `C[C@@H]1CN([C@@H](C)CO)C(=O)CCCn2nncc2CO[C@H]1CN(C)C(=O)Nc1cccc(Oc2ccccn2)c1`?
TAAR1 agonist: inactive; TAAR1 antag: inactive

How did COc1ccc(NCc2cc3cc(OC)ccc3[nH]c2=O)cc1 do in these assays?
TAAR1 agonist: inactive; GPR7 antag: inactive; TAAR1 antag: inactive; OX1R antag-1: inactive; OX1R antag-2: 47; CHO parental Ca: inactive

Results for O=C(CSc1nnc2ccccn12)NC(=O)c1cccc([N+](=O)[O-])c1 ?
TAAR1 agonist: inactive; TAAR1 antag: inactive; OX1R antag-1: inactive; OX1R antag-2: 43.2; CHO parental Ca: inactive

What do the screens show for `Cc1ccc(NC(=O)COc2ccc(N(C)C(=O)C(C)(C)C)cc2)cc1S(=O)(=O)N1CCCCC1`?
TAAR1 agonist: inactive; TAAR1 antag: 52; OX1R antag-1: 73; OX1R antag-2: inactive; CHO parental Ca: 78

Results for CC(C)(C)NC(=O)C1CCC(CNS(=O)(=O)c2cccc3nsnc23)CC1 (stereo unspecified) ?
TAAR1 agonist: 42; GPR7 antag: inactive; TAAR1 antag: 76; OX1R antag-1: inactive; OX1R antag-2: inactive; CHO parental Ca: inactive

How did O=C(N/N=C/c1ccc([N+](=O)[O-])cc1)c1cc(C2CC2)[nH]n1 do in these assays?
TAAR1 agonist: inactive; GPR7 antag: inactive; TAAR1 antag: inactive; OX1R antag-1: inactive; OX1R antag-2: 68; CHO parental Ca: inactive

What do the screens show for `CCN(CCCNC(=O)CCc1nc(-c2ccc(OC)cc2)no1)c1cccc(C)c1`?
TAAR1 agonist: inactive; GPR7 antag: inactive; TAAR1 antag: inactive; OX1R antag-1: inactive; OX1R antag-2: 55; CHO parental Ca: inactive

What do the screens show for `CCOC(=O)C1(CCOc2ccccc2)CCN(Cc2ccc(OC)c(O)c2)CC1`?
TAAR1 agonist: inactive; GPR7 antag: inactive; TAAR1 antag: inactive; OX1R antag-1: inactive; OX1R antag-2: inactive; CHO parental Ca: inactive

What do the screens show for `CN[C@H]1C[C@H]2c3[nH]c4c(-c5ccc6c(c5)OCO6)cccc4c3CCN2C(=O)[C@H]1[C@H](C)O`?
TAAR1 agonist: inactive; TAAR1 antag: inactive

How did COC(=O)c1cccc(CN2C(=O)C(C)Sc3cc(Cl)ccc32)c1 (stereo unspecified) do in these assays?
TAAR1 agonist: inactive; TAAR1 antag: inactive

Compound activity as filed in PubChem.
